Results: ChEMBL document CHEMBL2040734, “Benzothiazoles: search for anticancer agents” (2012)

Tests used:
Type in all cases: functional
[1] = tested on: UO-31; assay: Cytotoxicity against human UO31 cells assessed as cell growth at 0.01 uM after 48 hrs by sulforhodamine B assay; settings: UO-31, 48 h, read-out: Activity
[2] = tested on: PC-3; assay: Cytotoxicity against human PC3 cells assessed as cell growth at 0.01 uM after 48 hrs by sulforhodamine B assay; settings: PC-3, 48 h, read-out: Activity
[3] = tested on: HCT-15; assay: Cytotoxicity against human HCT15 cells assessed as cell growth at 100 uM after 48 hrs by sulforhodamine B assay; settings: HCT-15, 48 h, read-out: Activity
Method in brief: (§1)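 Five-dose NCI panel run at 0.01, 0.1, 1, 10 and 100 µM. Cells were in RPMI 1640 with 5% FBS and 2 mM L-glutamine, seeded at 5000–40,000 cells/well and pre-incubated 24 h. Drug was diluted from a DMSO stock into medium with 50 µg/ml gentamicin. Exposure was 48 h at 37 °C, 5% CO2. Cells were fixed with cold TCA and stained with 0.4% SRB, read at 515 nm. Percent growth came from time-zero, control and test absorbances.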

[4] = tested on: HT-29; assay: Cytotoxicity against human HT-29 cells assessed as cell growth at 100 uM after 48 hrs by sulforhodamine B assay; settings: HT-29, 48 h, read-out: Activity; method in brief: as §1
[5] = tested on: MCF7; assay: Cytotoxicity against human MCF7 cells assessed as cell growth at 100 uM after 48 hrs by sulforhodamine B assay; settings: MCF7, 48 h, read-out: Activity
[6] = tested on: BT-549; assay: Cytotoxicity against human BT549 cells assessed as cell growth at 100 uM after 48 hrs by sulforhodamine B assay; settings: BT-549, 48 h, read-out: Activity
Method in brief: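 NCI-60 five-dose screen. Cells were grown in RPMI 1640 with 5% FBS and 2 mM L-glutamine and preincubated 24 h. Compound (DMSO stock) was tested at 0.01, 0.1, 1, 10 and 100 µM for 48 h at 37 °C. Cells were fixed in situ with cold TCA (final 10%) and stained with 0.4% SRB. A515 was read, and percent growth was calculated against time-zero and control plates.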

[7] = tested on: NCI-H23; assay: Cytotoxicity against human NCI-H23 cells assessed as cell growth at 1 uM after 48 hrs by sulforhodamine B assay; settings: NCI-H23, 48 h, read-out: Activity
[8] = tested on: RPMI-8226; assay: Cytotoxicity against human RPMI8226 cells assessed as cell growth at 10 uM after 48 hrs by sulforhodamine B assay; settings: RPMI-8226, 48 h, read-out: Activity
[9] = tested on: SR; assay: Cytotoxicity against human SR cells assessed as cell growth at 10 uM after 48 hrs by sulforhodamine B assay; settings: read-out: Activity
[10] = tested on: KM12; assay: Cytotoxicity against human KM12 cells assessed as cell growth at 10 uM after 48 hrs by sulforhodamine B assay; settings: KM12, 48 h, read-out: Activity
[11] = tested on: SW-620; assay: Cytotoxicity against human SW620 cells assessed as cell growth at 10 uM after 48 hrs by sulforhodamine B assay; settings: SW-620, 48 h, read-out: Activity
[12] = tested on: SK-MEL-28; assay: Cytotoxicity against human SK-MEL-28 cells assessed as cell growth at 10 uM after 48 hrs by sulforhodamine B assay; settings: SK-MEL-28, 48 h, read-out: Activity
[13] = tested on: SN12C; assay: Cytotoxicity against human SN12C cells assessed as cell growth at 10 uM after 48 hrs by sulforhodamine B assay; settings: read-out: Activity
[14] = tested on: OVCAR-8; assay: Cytotoxicity against human OVCAR8 cells assessed as cell growth at 10 '-5 M after 48 hrs by sulforhodamine B assay; settings: OVCAR-8, 48 h, read-out: Activity
[15] = tested on: SN12C; assay: Cytotoxicity against human SN12C cells assessed as cell growth at 10 '-5 M after 48 hrs by sulforhodamine B assay; settings: read-out: Activity
[16] = tested on: DU-145; assay: Cytotoxicity against human DU145 cells assessed as cell growth at 10 '-5 M after 48 hrs by sulforhodamine B assay; settings: DU-145, 48 h, read-out: Activity
Method in brief: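 Primary one-dose screen across the NCI 60-line panel at 10 µM. Cells were grown in RPMI 1640 with 5% FBS and 2 mM L-glutamine and held 24 h before drug. Drug was diluted from a DMSO concentrate. Exposure was 48 h at 37 °C, 5% CO2. Cells were fixed with TCA and stained with SRB, with absorbance read at 515 nm. Percent growth was calculated against time-zero and untreated control.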

[17] = tested on: HL-60(TB); assay: Growth inhibition of human HL-60(TB) cells after 48 hrs by sulforhodamine B assay; settings: HL-60, 48 h; for CC50: read-out: LC50 (the source's name)
Method in brief: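 HL-60(TB) suspension cells in RPMI 1640 with 5% FBS and 2 mM L-glutamine were treated for 48 h at five concentrations (0.01–100 µM). Settled cells were fixed with 16% TCA (final), SRB-stained and read at 515 nm. GI50 was the concentration giving (Ti−Tz)/(C−Tz)×100 = 50 from log concentration–growth curves, expressed as ">" if not reached at the top concentration.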

[18] = tested on: HT-29; assay: Growth inhibition of human HT-29 cells after 48 hrs by sulforhodamine B assay; settings: HT-29, 48 h
Method in brief: (§2)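 Adherent NCI-60 lines were grown in RPMI 1640 with 5% FBS and 2 mM L-glutamine, plated at 5000–40,000 cells/well and preincubated 24 h. They were then exposed to five concentrations (0.01–100 µM, from a DMSO stock) for 48 h at 37 °C, 5% CO2. Cells were fixed with cold TCA (10% final, 60 min, 4 °C) and stained with 0.4% SRB. Dye was solubilized in 10 mM Tris base and A515 read. GI50 was derived from time-zero, control and treated absorbances.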

[19] = tested on: OVCAR-5; assay: Growth inhibition of human OVCAR5 cells after 48 hrs by sulforhodamine B assay; settings: OVCAR-5, 48 h; method in brief: as §2
[20] = tested on: UO-31; assay: Growth inhibition of human UO31 cells after 48 hrs by sulforhodamine B assay; settings: UO-31, 48 h; for CC50: read-out: LC50 (the source's name); method in brief: as §2
[21] = tested on: T47D; assay: Growth inhibition of human T47D cells after 48 hrs by sulforhodamine B assay; method in brief: as §2
[22] = tested on: CCRF-CEM; assay: Cytotoxicity against human CCRF-CEM cells at 0.01 uM after 48 hrs by sulforhodamine B assay
Method in brief: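 CCRF-CEM suspension leukemia cells in RPMI 1640 with 5% FBS and 2 mM L-glutamine, plated 24 h before dosing. Five concentrations (0.01–100 µM) were applied from a DMSO stock for 48 h at 37 °C. Settled cells were fixed with 80% TCA (final 16%) and stained with SRB, with read-out at 515 nm. Percent growth was derived from time-zero and control absorbances.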

[23] = tested on: HCC 2998; assay: Cytotoxicity against human HCC2998 cells assessed as cell growth at 0.01 uM after 48 hrs by sulforhodamine B assay; settings: HCC 2998, 48 h, read-out: Activity; method in brief: as §1
[24] = tested on: NCI-H23; assay: Cytotoxicity against human NCI-H23 cells assessed as cell growth at 10 '-5 M after 48 hrs by sulforhodamine B assay; settings: NCI-H23, 48 h, read-out: Activity

SMILES | growth at 0.01 µM [1] | growth at 0.01 µM [2] | growth at 100 µM [3] | growth at 100 µM [4] | growth at 100 µM [5] | growth at 100 µM [6] | growth at 1 µM [7] | growth at 10 µM [8] | growth at 10 µM [9] | growth at 10 µM [10] | growth at 10 µM [11] | growth at 10 µM [12] | growth at 10 µM [13] | growth at 10 µM [14] | growth at 10 µM [15] | growth at 10 µM [16] | TGI [17] | CC50 [17] | GI50 [18] | LC50 (concentration killing 50% of cells) [18] | also measured
Cc1ccc2nc(Nc3c(C)cccc3C)sc2c1 | 90% | 102% | 40% | 39% | 46% | 73% | 79% | 55% | 13% | 30% | 22% | 45% | 36% | 56.4% | 50% | 62.1% | > 100 µM | > 100 µM | 0.629 µM | > 100 µM | TGI [18]: > 100 µM; GI50 [19]: > 100 µM; LC50 [19]: > 100 µM; TGI [19]: > 100 µM; TGI [20]: > 100 µM; CC50 [20]: > 100 µM; GI50 [21]: 54.8 µM; LC50 (concentration giving 50% net cell kill) [21]: > 100 µM; TGI [21]: > 100 µM; Activity [22]: 94%; growth at 0.01 µM [23]: 97%; growth at 10 µM [24]: 57.5%
Clc1cccc(Cl)c1Nc1nc2cccc(Cl)c2s1 | 88% | 96% | -74% | -56% | -55% | -48% | 59% | -19% | -49% | -96% | -86% | -86% | -94% | -13.8% | -71.5% | -7.04% | 3.75 µM | 20.6 µM | 1.29 µM | 6.97 µM | GI50 [17]: 1.32 µM; TGI [18]: 2.99 µM; GI50 [19]: 1.48 µM; LC50 [19]: 5.61 µM; TGI [19]: 2.88 µM; GI50 [20]: 0.161 µM; TGI [20]: 1.67 µM; CC50 [20]: 4.44 µM; GI50 [21]: 0.841 µM; LC50 (concentration giving 50% net cell kill) [21]: 5.08 µM; TGI [21]: 2.18 µM; Activity [22]: 96%; growth at 0.01 µM [23]: 92%; growth at 10 µM [24]: -10.5%
